TAAR1 antag = human TAAR1 antagonists, primary screen, Fluo-8 calcium fluorescence, CHO RD-HGA16 cells. Trace amine-associated receptor 1 (Homo sapiens), Q96RJ0. antagonist. inhibition, % at 3 µM. 360,000 tested, 1.5% active. AID 624466, 2012;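 active = inhibition above a per-plate cutoff, the mean inhibition of test compounds on that plate plus 3 SD, cut at about 49% in these data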;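 note: 0% = DMSO plus EC80 beta-PEA response and 100% = DMSO alone without agonist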
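Assay system: RD-HGA16 CHO cells with stable hTAAR1 and Gα16 / Reagent: EC80 β-phenethylamine stimulus / Doses: 3 µM, single point / Timing: dye loading 75 min at 37 °C, then 30 min room temperature / Measured by: Fluo-8 intracellular calcium dye fluorescence, real-time kinetic reads / Controls: vehicle wells and EC80 agonist wells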
GPR7 antagonist = GPR7 receptor antagonists, primary screen, cell-based, fluorescence, single concentration; Neuropeptides B/W receptor type 1 (Homo sapiens), P48145; GPR7-expressing cells, fluorescence antagonist assay; inhibition, % at 4.4 µM; 290,000 tested, 1.1% active; AID 1861, 2009; in the data active = inhibition above about 16%, passing the limit was not always enough;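 note: cells stimulated with the agonist NPW; 0% = agonist with vehicle and 100% = vehicle without agonist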
MPTP block = mitochondrial permeability transition pore inhibitors, primary screen, biochemical, isolated mouse mitochondria, absorbance; 360,000 tested, 1.4% active; Ca2+ swelling absorbance, 30 min; inhibition, % at 10 µM; AID 602449, 2012;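 active = inhibition of 50% or more, scaled per plate between neutral and stimulator controls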;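 note: 0% = DMSO wells given calcium and 100% = 1 mM EGTA wells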
TAAR1 ag = human TAAR1 agonists, primary screen, Fluo-8 calcium fluorescence, CHO RD-HGA16 cells | vehicle wells 0%, saturating PEA agonist 100% | activation, % at 3 µM | 360,000 tested, 0.99% active;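 active = activation above the mean activation of all test compounds in the run plus 3 SD, cut at about 38% in these data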
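System: CHO-derived RD-HGA16 cells with stable Gα16 and human TAAR1 / Times: 17-24 h plating, Fluo-8 75 min 37 °C, 30 min RT / Technique: calcium-sensitive Fluo-8 signal, excitation 470-495, emission 515-575 nm / Measure: % activation relative to PEA EC100 response / Benchmarks: DMSO and PEA EC100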
DAGLB inh = DAGLB lipase inhibitors, primary screen, biochemical, fluorescence, HTS. 340,000 tested, 0.059% active. HEK293T DAGLB membrane lysate, EnzChek fluorogenic substrate. Diacylglycerol lipase-beta (Homo sapiens), Q8NCG7. inhibition, % at 5.17 µM; in the data active = inhibition above about 34%;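 note: 0% = enzyme with vehicle and 100% = wells lacking enzyme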
Target sequence (Q8NCG7 whole entry, looked up): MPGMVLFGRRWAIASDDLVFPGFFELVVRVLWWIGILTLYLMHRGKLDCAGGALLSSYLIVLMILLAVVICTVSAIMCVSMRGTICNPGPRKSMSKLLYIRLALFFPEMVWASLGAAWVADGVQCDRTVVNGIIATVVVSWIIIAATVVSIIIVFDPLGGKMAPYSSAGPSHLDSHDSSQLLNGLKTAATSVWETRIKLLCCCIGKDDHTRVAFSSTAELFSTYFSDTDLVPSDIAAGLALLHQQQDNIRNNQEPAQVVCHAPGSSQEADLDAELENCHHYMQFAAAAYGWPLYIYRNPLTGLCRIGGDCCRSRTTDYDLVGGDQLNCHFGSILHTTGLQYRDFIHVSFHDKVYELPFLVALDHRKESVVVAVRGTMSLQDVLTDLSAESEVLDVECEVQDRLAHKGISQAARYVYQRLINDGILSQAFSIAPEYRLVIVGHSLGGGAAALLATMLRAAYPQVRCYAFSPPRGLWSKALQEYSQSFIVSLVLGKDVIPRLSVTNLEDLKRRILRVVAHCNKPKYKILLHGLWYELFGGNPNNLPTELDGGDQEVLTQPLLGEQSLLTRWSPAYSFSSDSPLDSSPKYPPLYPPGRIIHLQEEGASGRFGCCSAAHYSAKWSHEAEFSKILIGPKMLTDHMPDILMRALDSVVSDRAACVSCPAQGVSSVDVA
GPR7 antag conf = GPR7 receptor antagonists, confirmation, cell-based, fluorescence, single concentration | shares compounds with GPR7 antagonist | GPR7-expressing cells, calcium fluorescence antagonist mode | inhibition, % at 4.4 µM | 2,400 tested, 52% active; in the data active = inhibition above about 24%;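 note: stimulated with the GPR7 agonist NPW; 0% = agonist plus vehicle and 100% = vehicle alone without agonist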
MCHR1 antagonist = MCHR1 antagonists in cells, counter-screen for GPR7 antagonist project, cell-based, fluorescence, human; shares compounds with GPR7 antagonist; MCHR1-expressing cells, fluorescence antagonist assay; inhibition, % at 4.4 µM; 2,400 tested, 62% active; AID 2148, 2009;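 note: 0% = vehicle with agonist and 100% = vehicle without agonist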
Rh123 counter = fluorescence retest of MPTP screen hits in isolated mitochondria, single concentration; membrane potential, Rhodamine 123 fluorescence; 5,000 tested, 78% active; shares compounds with MPTP block; inhibition, % at 10 µM;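 note: 0% = DMSO vehicle and 100% = positive control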
MPTP swell DR = mitochondrial permeability transition pore inhibitors, dose response, biochemical, absorbance, uHTS hits | shares compounds with MPTP block | isolated mitochondria swelling | IC50, µM | 780 tested, 58% active | AID 651561, 2012; in the data active = IC50 below about 20 µM
MPTP cs DR = fluorescent counter-screen in isolated mitochondria, dose response, counter-screen for MPTP inhibitor project, biochemical, fluorescence, uHTS hits; shares compounds with MPTP block; isolated mitochondria counterscreen, fluorescence read-out; IC50, µM; 780 tested, 49% active; AID 651564, 2012; in the data active = IC50 below about 80 µM
nonsel antag count = nonselective antagonists in TAAR1 counter-screen cells, counter-screen for hTAAR1 antagonist project, cell-based, fluorescence, calcium. shares compounds with TAAR1 antag. counterscreen cell line, antagonist mode. inhibition, % at 3 µM. 2,400 tested, 77% active. AID 651780, 2012;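 note: CHO-Ga16 host cells stimulated with ATP at an EC80 level; 0% = agonist EC80 plus vehicle and 100% = vehicle without agonist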
TAAR1 antag conf = human TAAR1 antagonists, retest of hits, confirmation, cell-based, fluorescence. 2,400 tested, 40% active. AID 651785, 2012. shares compounds with TAAR1 antag. TAAR1-expressing cells, fluorescence antagonist read-out. inhibition, % at 3 µM; in the data active = inhibition above about 49%;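 note: CHO-Ga16 host cells challenged with agonist PEA near its EC80; 0% = agonist at EC80 plus vehicle and 100% = vehicle with no agonist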
Ga16 ag counter = calcium activation in Ga16-expressing cells, counter-screen for TAAR1 antagonist project, cell-based, fluorescence. shares compounds with TAAR1 antag. agonist counterscreen. activation, % at 3 µM. 2,400 tested, 18% active; in the data active = activation above about 12%;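 note: 0% = vehicle wells and 100% = saturating stimulus response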
TAAR1 ag count = TAAR1 activation by candidate antagonists – cell-based, fluorescence, counter-screen for TAAR1 antagonist project; shares compounds with TAAR1 antag; hTAAR1 cell line, agonist mode; activation, % at 3 µM; 2,400 tested, 2% active; in the data active = activation above about 37%;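 note: CHO cells stably expressing TAAR1 with calcium dye readout; 0% = DMSO vehicle and 100% = full agonist response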
The depositor's hits bear a star; nt = no result shown. Most compounds without a hit are left out; they make up all but 4% or so of the library. Cut-off read from the data, not from the text of the source, unless noted: active = inhibition above about 22%; inactive = the rest.

SMILES	TAAR1 antag	GPR7 antagonist	MPTP block	TAAR1 ag	DAGLB inh	GPR7 antag conf	MCHR1 antagonist	Rh123 counter	others
Cc1ccc(S(=O)(=O)N2[C@@H](c3ccc(F)cc3)C(C(=O)O)=C[C@H]2CC2CCCC2)cc1	7.9	nt	1.0	0.8	1.1	nt	nt	nt
Cc1ccc(NC(=O)CSc2nn(-c3ccccc3)c(=S)s2)cc1S(=O)(=O)N(C)C	50.9*	21.4*	98.5*	10.5	-6.5	56.1*	68.0*	76.1*
CCOC(=O)N[C@H](C(=O)N1CCC[C@H]1C(=O)NCc1ccccc1)C(C)C	6.1	nt	nt	-0.3	nt	nt	nt	nt
COc1cc(/C=C/c2nc(-c3ccccc3O)n[nH]2)cc(OC)c1OC	72.4*	21.7*	40.2	3.2	-3.1	32.6*	56.7*	nt	nonsel antag count=21.9*;TAAR1 antag conf=50.6*;Ga16 ag counter=5.7;TAAR1 ag count=3.6
CCOC(=O)c1sc(NC(=O)CSc2nc(C)cc(-c3ccccc3)n2)c(C#N)c1C	-0.4	-0.7	0.4	8.6	1.2	nt	nt	nt
Cc1nc([N+](=O)[O-])c(Sc2nc3ccccc3[nH]2)n1Cc1ccccc1	-3.2	0.8	1.4	2.3	-0.3	nt	nt	nt
Cc1ccc2nc(C)c(CN3CCN(c4ccc([N+](=O)[O-])cc4Cl)CC3)n2c1	-11.7	22.9*	87.9*	42.6*	2.8	52.4*	52.3*	101.8*
CCCCNC(=S)Nc1cccc(S(=O)(=O)NC2=NCCC2)c1	-15.6	nt	-0.5	1.3	0.8	nt	nt	nt
O=C(COC(=O)c1c2c(nc3ccccc13)/C(=C\c1cccs1)CCC2)Nc1ccccc1	19.7	-2.3	8.2	2.5	-7.4	nt	nt	nt
Fc1cccc(Cc2c(-c3cccc(Cl)c3)nc3c(Cl)cc(C(F)(F)F)cn23)c1	-11.8	nt	-0.7	0.1	nt	nt	nt	nt
CC1=C(C(=O)OCc2ccccc2)C(c2ccc(C)cc2)NC(=O)N1 (stereo unspecified)	-5.8	nt	-0.3	1.9	0.8	nt	nt	nt
c1ccc(-c2ccc(OCCCNC3CCCC3)cc2)cc1	10.1	21.3*	88.3*	29.6	nt	22.8	20.7	-6.8	MPTP swell DR=5.22*;MPTP cs DR=46*
COc1ccc(Cl)c(N2CCN(CCCNC(=O)Nc3ccc(C)cc3)CC2)c1	-3.1	31.3*	80.3*	19.8	0.7	22.1	42.1*	-9.5	MPTP swell DR=9.41*;MPTP cs DR=36.5*
CS(=O)c1nc(-c2ccc(Br)cc2)cc(-c2ccccc2)c1C#N (stereo unspecified)	69.7*	53.9*	2.6	-2.0	1.9	97.3*	100.9*	nt	nonsel antag count=27.1*;TAAR1 antag conf=53.0*;Ga16 ag counter=4.4;TAAR1 ag count=1.7
Cc1ccc(C2c3[nH]c4ccccc4c3C[C@H]3C(=O)N(c4ccccc4C(=O)NCCN4CCOCC4)C(=O)N23)cc1 (stereo partly specified)	61.0*	28.4*	-1.2	10.3	2.6	7.1	21.7*	nt	nonsel antag count=26.7*;TAAR1 antag conf=42.0;Ga16 ag counter=6.8;TAAR1 ag count=9.1
COc1cccc(NC(=O)c2nc(SC)ncc2Cl)c1	1.2	-11.3	0.6	-1.6	-6.5	nt	nt	nt
O=C(C[C@H]1CC[C@@H](NS(=O)(=O)c2ccccc2)[C@@H](CO)O1)NCc1ccc(Cl)c(Cl)c1	-11.2	nt	-0.3	3.0	nt	nt	nt	nt
COC(=O)C1CCCCN1C(=O)c1cc(COc2cccc3cnccc23)on1 (stereo unspecified)	11.4	35.4*	92.9*	10.0	-1.7	28.0*	53.0*	99.7*
N=c1n(CCN2CCCCC2)c2ccccc2n1CC(O)COc1ccccc1 (stereo unspecified)	1.7	39.7*	98.0*	2.8	-0.1	39.9*	23.1*	11.9	MPTP swell DR=17.8*;MPTP cs DR=67.8*
O=C(NCCCN1CCOCC1)c1ccccc1N1C(=O)[C@@H]2Cc3c([nH]c4ccccc34)C(c3cccc(Cl)c3)N2C1=O (stereo partly specified)	71.4*	26.9*	-0.4	18.5	-0.1	25.5*	34.7*	nt	nonsel antag count=47.4*;TAAR1 antag conf=70.2*;Ga16 ag counter=22.5*;TAAR1 ag count=27.2
O=C(NCCCN1CCOCC1)c1ccccc1N1C(=O)[C@@H]2Cc3c([nH]c4ccccc34)C(c3ccccc3)N2C1=O (stereo partly specified)	-5.0	nt	-0.7	3.1	nt	nt	nt	nt
Cn1nnnc1SCCNCc1cc(Cl)ccc1OCc1ccccc1	24.4	23.6*	82.9*	1.7	-0.7	23.8	43.5*	30.6*
COc1ccc(NC(=O)CCc2nnc3ccc(N4CCN(c5cccc(OC)c5)CC4)nn23)cc1	63.2*	24.6*	0.1	8.8	3.8	0.7	33.4*	nt	nonsel antag count=22.6*;TAAR1 antag conf=39.1;Ga16 ag counter=8.7;TAAR1 ag count=13.8
O=C(Nn1c(O)c(C=C2N=c3ccccc3=N2)sc1=S)c1ccc(Cl)cc1	13.5	4.7	0.8	11.5	-2.1	nt	nt	nt
Cc1cc2nc(-c3ccc(SCc4ccc(C#N)cc4)nc3)[nH]c2cc1C	36.4	33.2*	67.4*	4.8	-4.1	55.3*	66.0*	66.0*
N#CCCCSc1nnc(CSc2nc3ccccc3s2)n1-c1ccccc1	12.6	5.6	-0.3	12.2	0.6	nt	nt	nt
O=C(Nc1ccc(Cl)cc1)Nc1csc([N+](=O)[O-])c1	20.5	23.5*	78.8*	14.0	nt	57.2*	66.7*	78.4*
